ChEMBL document CHEMBL1142175, “Activities of antimicrobial peptides and synergy with enrofloxacin against Mycoplasma pulmonis” (2007)
Converted amounts (≈) assume the structure as drawn. The source made the active and inactive calls. The rule behind the calls is not given here. Starred links: 1 amine or outer side, 2 acyl side, 3 side chain; linkers in the order of their positions; H or OH if unused. Positions of bridges follow the written chain, without caps; N, C: chain ends. Non-standard residues stand in square brackets, D forms with d. Residues, ends and D or L forms follow the SMILES beside them. X1 = CC(C)CCCCCCCCC[C@H](CC(=O)[*:1])O[*:2]; Orn = NCCC[C@H](N)C(=O)O

Tests used:
[1] = test system: Mycoplasma pulmonis; test: Antibacterial activity against 10^6 CFU/ml Mycoplasma pulmonis MpUR1.1 after 48 hrs; format: functional; conditions: Mycoplasmopsis pulmonis
Summary of the method: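 Mycoplasmas seeded at 10^6 CFU/ml in Hayflick medium with 5% horse serum, with twofold serial drug dilutions (0.4 to 100 µM). Growth was followed by phenol red colour change. MIC was the lowest concentration giving complete growth inhibition at 48 h. Triplicate.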

[2] = test system: Mycoplasma pulmonis; test: Antibacterial activity against 10^6 CFU/ml growth-phase Mycoplasma pulmonis MpUR1.1 assessed as viable cell count after 2 hrs relative to control; format: functional; conditions: Mycoplasmopsis pulmonis
Summary of the method: (§1)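 Time-kill on log-phase cells, about 10^6 CFU/ml in Hayflick broth, exposed to a single drug concentration at 37°C. Aliquots were taken at 1, 2 or 24 h, serially diluted and plated for viable counts. Counts were expressed as percent of the untreated culture. Values are the mean of two independent experiments.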

[3] = test system: Mycoplasma pulmonis; test: Antibacterial activity against 10^6 CFU/ml log-phase Mycoplasma pulmonis MpUR1.1 assessed as viable cell count at 0.4 uM after 1 hr relative to control; format: functional, Mycoplasmopsis pulmonis; summary of the method: as §1
[4] = test system: Mycoplasma pulmonis; test: Antibacterial activity against 10^6 CFU/ml Mycoplasma pulmonis MpUR1.1 assessed as viable cell count after 2 hrs; format: functional; conditions: Mycoplasmopsis pulmonis
Summary of the method: (§2)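 For bactericidal testing, cells were exposed to peptides for 2 h or enrofloxacin for 24 h, then plated on solid medium at 37°C under anaerobic conditions. Colonies were read after 4 to 5 days. MBC was the lowest concentration killing 99.9% of cells. Triplicate.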

[5] = test system: Mycoplasma pulmonis; test: Antibacterial activity against 10^6 CFU/ml log-phase Mycoplasma pulmonis MpUR1.1 assessed as viable cell count at 0.4 uM after 24 hrs relative to control; format: functional, Mycoplasmopsis pulmonis; summary of the method: as §1
[6] = test system: Mycoplasma pulmonis; test: Ratio of MBC to MIC for Mycoplasma pulmonis MpUR1.1; format: functional, Mycoplasmopsis pulmonis
Summary of the method: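 MIC came from broth microdilution at 10^6 CFU/ml in Hayflick medium with 5% horse serum. Twofold dilutions ran from 0.4 to 100 µM, with phenol red read-out at 48 h. MBC came from plating after exposure (peptides 2 h, enrofloxacin 24 h) on solid medium at 37°C under anaerobic conditions. MBC was the concentration killing 99.9% of cells, with colonies read at 4 to 5 days.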

[7] = test system: Mycoplasma pulmonis; test: Antibacterial activity against 10^6 CFU/ml log-phase Mycoplasma pulmonis MpUR1.1 assessed as viable cell count at 6.25 uM after 1 hr relative to control; format: functional, Mycoplasmopsis pulmonis; summary of the method: as §1
[8] = test system: Mycoplasma pulmonis; test: Antibacterial activity against 10^6 CFU/ml log-phase Mycoplasma pulmonis MpUR1.1 assessed as viable cell count at 6.25 uM after 24 hrs relative to control; format: functional, Mycoplasmopsis pulmonis; summary of the method: as §1
[9] = test system: Mycoplasma pulmonis; test: Antibacterial activity against 10^6 CFU/ml Mycoplasma pulmonis MpUR1.1 assessed as viable cell count after 24 hrs; format: functional; conditions: Mycoplasmopsis pulmonis; summary of the method: as §2
[10] = test system: Mycoplasma pulmonis; test: Antibacterial activity against 10^6 CFU/ml log-phase Mycoplasma pulmonis MpUR1.1 assessed as viable cell count at 3.12 uM after 24 hrs relative to control; format: functional, Mycoplasmopsis pulmonis; summary of the method: as §1
[11] = test system: Mycoplasma pulmonis; test: Antibacterial activity against 10^6 CFU/ml log-phase Mycoplasma pulmonis MpUR1.1 assessed as viable cell count at 3.12 uM after 1 hr relative to control; format: functional, Mycoplasmopsis pulmonis; summary of the method: as §1
[12] = test system: Mycoplasma pulmonis; test: Antibacterial activity against 10^6 CFU/ml log-phase Mycoplasma pulmonis MpUR1.1 assessed as viable cell count at 25 uM after 24 hrs relative to control; format: functional, Mycoplasmopsis pulmonis; summary of the method: as §1
[13] = test system: Mycoplasma pulmonis; test: Antibacterial activity against 10^6 CFU/ml log-phase Mycoplasma pulmonis MpUR1.1 assessed as viable cell count at 25 uM after 1 hr relative to control; format: functional, Mycoplasmopsis pulmonis; summary of the method: as §1

Structure (SMILES)	MIC [1] [µg/mL]	Activity [2]	Activity [3] [%]	MBC [4] [µg/mL]	Activity [5] [%]	Ratio [6]	Activity [7] [%]	Activity [8] [%]	MBC [9] [µg/mL]	Activity [10] [%]	Activity [11] [%]	Activity [12] [%]	Activity [13] [%]
CCCCCC[C@H]1OC(=O)CNC(=O)[C@H]([C@H](C)O)NC(=O)[C@H](CO)NC(=O)[C@H]([C@H](C)CC)NC(=O)[C@H](CC(C)C)N(C)C(=O)[C@@H]1C	0.26 (≈ 0.396 µM)	Active	68	8.2 (≈ 12.5 µM)	0.05	31	–	–	–	–	–	–	–
CC(=O)NC(C)(C)C(=O)N1CCC[C@H]1C(=O)NC(C)(C)C(=O)N[C@@H](C)C(=O)NC(C)(C)C(=O)N[C@@H](C)C(=O)N[C@@H](CCC(N)=O)C(=O)NC(C)(C)C(=O)N[C@H](C(=O)NC(C)(C)C(=O)NCC(=O)N[C@@H](CC(C)C)C(=O)NC(C)(C)C(=O)N1CCC[C@H]1C(=O)N[C@H](C(=O)NC(C)(C)C(=O)NC(C)(C)C(=O)N[C@@H](CCC(=O)O)C(=O)N[C@@H](CCC(N)=O)C(=O)N[C@H](CO)Cc1ccccc1)C(C)C)C(C)C [ALAMETHICIN]	12.3 (≈ 6.26 µM)	Active	–	49.1 (≈ 25 µM)	–	2	31	0	–	–	–	–	–
CCN1CCN(c2cc3c(cc2F)c(=O)c(C(=O)O)cn3C2CC2)CC1 [ENROFLOXACIN]	0.14 (≈ 0.39 µM)	Active	89	–	0.22	2	–	–	0.29 (≈ 0.807 µM)	–	–	–	–
CC(C)C[C@@H]1NC(=O)[C@H](CCCN)NC(=O)[C@H](C(C)C)NC(=O)[C@@H]2CCCN2C(=O)[C@@H](Cc2ccccc2)NC(=O)[C@H](CC(C)C)NC(=O)[C@H](CCCN)NC(=O)[C@H](C(C)C)NC(=O)[C@@H]2CCCN2C(=O)[C@@H](Cc2ccccc2)NC1=O [GRAMICIDIN S] (cyclo(L[dF]PV[Orn]L[dF]PV[Orn]))	3.6 (≈ 3.15 µM)	Active	–	7.1 (≈ 6.22 µM)	–	2	–	–	–	0.16	98	–	–
CC(C)CCCCCCCCC[C@@H]1CC(=O)N[C@@H](CCC(=O)O)C(=O)N[C@@H](CC(C)C)C(=O)N[C@H](CC(C)C)C(=O)N[C@@H](C(C)C)C(=O)N[C@@H](CC(=O)O)C(=O)N[C@H](CC(C)C)C(=O)N[C@@H](CC(C)C)C(=O)O1 [SURFACTIN] (EL[dL]VD[dL]L; linker N-C via X1)	25.9 (≈ 25 µM)	Active	–	104 (≈ 100 µM)	–	2	–	–	–	–	–	0.08	43
